{"source": "ChEMBL document CHEMBL1153974", "about": "“Piperidinyl-2-phenethylamino inhibitors of DPP-IV for the treatment of type 2 diabetes” (Bioorg Med Chem Lett, 2009)", "key": {"Dipeptidyl peptidase 4": {"biological_target": "Dipeptidyl peptidase 4 (Homo sapiens, UniProt P27487)", "sequence (P27487 whole entry)": "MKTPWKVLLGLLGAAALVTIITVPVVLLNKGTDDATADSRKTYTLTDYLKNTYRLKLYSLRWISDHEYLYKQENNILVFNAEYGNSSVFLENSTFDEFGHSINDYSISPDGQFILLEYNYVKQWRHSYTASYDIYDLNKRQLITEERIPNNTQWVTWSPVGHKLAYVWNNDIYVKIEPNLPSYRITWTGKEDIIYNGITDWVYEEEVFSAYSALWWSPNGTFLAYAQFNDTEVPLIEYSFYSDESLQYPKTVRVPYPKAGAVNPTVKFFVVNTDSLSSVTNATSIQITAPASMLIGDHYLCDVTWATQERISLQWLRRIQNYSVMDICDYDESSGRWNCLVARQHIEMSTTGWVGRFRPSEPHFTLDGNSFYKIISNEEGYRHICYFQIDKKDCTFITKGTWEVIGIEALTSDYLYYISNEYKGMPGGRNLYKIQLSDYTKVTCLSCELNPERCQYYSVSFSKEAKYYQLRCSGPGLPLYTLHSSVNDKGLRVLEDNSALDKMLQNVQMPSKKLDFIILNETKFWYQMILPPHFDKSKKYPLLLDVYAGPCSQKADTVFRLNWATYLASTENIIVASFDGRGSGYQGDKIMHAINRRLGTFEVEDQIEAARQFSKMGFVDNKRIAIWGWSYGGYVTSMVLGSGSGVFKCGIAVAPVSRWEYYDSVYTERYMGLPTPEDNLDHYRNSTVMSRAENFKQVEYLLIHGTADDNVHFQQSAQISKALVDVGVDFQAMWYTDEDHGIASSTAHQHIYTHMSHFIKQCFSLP", "assay": "Inhibition of human DPP4"}, "Dipeptidyl peptidase 2": {"biological_target": "Dipeptidyl peptidase 2 (Homo sapiens, UniProt Q9UHL4)", "assay": "Inhibition of human DPP2"}, "[1]": {"assay": "Clearance in dog plasma at 1 mg/kg, iv and 1 mg/kg, po", "type": "ADME, organism-based, Canis lupus familiaris"}, "[2]": {"assay": "Bioavailability in human at 15 mg", "type": "ADME, organism-based", "settings": "in vivo", "procedure,_shortened": "(§1)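 Human values projected from rat and dog ADME data by modeling; predicted plasma concentration–time profiles generated at varying doses.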"}, "[3]": {"assay": "Half life in human at 15 mg", "type": "ADME, organism-based", "settings": "in vivo", "procedure,_shortened": "as §1"}, "[4]": {"assay": "Clearance in rat plasma at 1 mg/kg, iv and 5 mg/kg, po", "type": "ADME, organism-based"}, "[5]": {"assay": "Bioavailability in dog at 1 mg/kg, iv and 1 mg/kg, po", "type": "ADME, organism-based, Canis lupus familiaris", "settings": "in vivo"}, "[6]": {"assay": "Volume of distribution at steady state in human at 15 mg", "type": "ADME, organism-based", "settings": "in vivo, read-out: Vdss", "procedure,_shortened": "as §1"}, "[7]": {"assay": "Volume of distribution at steady state in rat at 1 mg/kg, iv", "type": "ADME, organism-based", "design": "dose 1 mg/kg, route intravenous", "settings": "in vivo, read-out: Vdss"}, "[8]": {"assay": "Bioavailability in rat at 1 mg/kg, iv and 5 mg/kg, po", "type": "ADME, organism-based", "settings": "in vivo"}, "Rattus norvegicus": {"test_system": "Rattus norvegicus", "assay": "Inhibition of DPP4 in rat plasma at 5 mg/kg, po assessed as time required to inhibit 50% by PK/PD analysis", "type": "functional"}, "[9]": {"assay": "Clearance in human plasma at 15 mg", "type": "ADME, organism-based", "procedure,_shortened": "as §1"}, "[10]": {"assay": "Half life in rat at 1 mg/kg, iv", "type": "ADME, organism-based", "design": "dose 1 mg/kg, route intravenous", "settings": "in vivo"}, "[11]": {"assay": "Volume of distribution at steady state in dog at 1 mg/kg, iv", "type": "ADME, organism-based, Canis lupus familiaris", "design": "dose 1 mg/kg, route intravenous", "settings": "in vivo, read-out: Vdss"}, "[12]": {"assay": "Half life dog at 1 mg/kg, iv", "type": "ADME, organism-based, Canis lupus familiaris", "design": "dose 1 mg/kg, route intravenous", "settings": "in vivo"}, "[13]": {"biological_target": "Voltage-gated inwardly rectifying potassium channel KCNH2 (Homo sapiens, UniProt Q12809)", "sequence (Q12809 whole entry)": "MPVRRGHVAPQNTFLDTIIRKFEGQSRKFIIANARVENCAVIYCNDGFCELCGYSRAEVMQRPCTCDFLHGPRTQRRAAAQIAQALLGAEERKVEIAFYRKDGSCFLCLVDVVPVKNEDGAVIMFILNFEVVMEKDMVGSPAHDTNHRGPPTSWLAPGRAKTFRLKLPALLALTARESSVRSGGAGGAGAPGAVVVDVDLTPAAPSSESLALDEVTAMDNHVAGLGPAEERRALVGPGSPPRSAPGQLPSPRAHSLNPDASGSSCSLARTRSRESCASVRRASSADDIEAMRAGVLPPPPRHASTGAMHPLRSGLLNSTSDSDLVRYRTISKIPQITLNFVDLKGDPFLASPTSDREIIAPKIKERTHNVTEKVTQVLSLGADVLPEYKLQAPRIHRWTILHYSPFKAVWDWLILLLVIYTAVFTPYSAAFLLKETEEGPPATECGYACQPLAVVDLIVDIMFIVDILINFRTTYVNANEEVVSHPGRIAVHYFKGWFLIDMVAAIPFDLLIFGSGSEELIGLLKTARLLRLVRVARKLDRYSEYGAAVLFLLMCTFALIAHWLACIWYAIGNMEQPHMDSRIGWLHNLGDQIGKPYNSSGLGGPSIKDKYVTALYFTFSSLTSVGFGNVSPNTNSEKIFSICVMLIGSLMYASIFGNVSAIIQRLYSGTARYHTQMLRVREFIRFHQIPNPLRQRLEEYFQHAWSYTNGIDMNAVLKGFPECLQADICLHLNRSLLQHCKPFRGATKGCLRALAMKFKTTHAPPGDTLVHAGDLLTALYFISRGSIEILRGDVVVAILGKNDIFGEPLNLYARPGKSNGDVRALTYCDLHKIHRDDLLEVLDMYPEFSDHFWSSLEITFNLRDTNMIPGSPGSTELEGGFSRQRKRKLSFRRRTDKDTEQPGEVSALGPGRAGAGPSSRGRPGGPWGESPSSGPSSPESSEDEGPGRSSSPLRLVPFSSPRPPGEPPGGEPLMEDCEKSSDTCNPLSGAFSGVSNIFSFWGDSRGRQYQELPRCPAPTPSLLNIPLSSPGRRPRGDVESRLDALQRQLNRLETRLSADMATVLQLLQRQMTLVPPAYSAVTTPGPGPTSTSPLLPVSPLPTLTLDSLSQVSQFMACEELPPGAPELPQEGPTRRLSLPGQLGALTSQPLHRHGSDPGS", "assay": "Inhibition of human ERG by patch-clamp assay"}}, "data": [{"smiles": "Fc1cc(F)c(C[C@@H]2CCCCN2)cc1F", "values": [{"measurement": "IC50", "setting": "Dipeptidyl peptidase 4", "value": "> 30", "unit": "µM"}]}, {"smiles": "NCCc1cc(F)c(F)cc1F", "values": [{"measurement": "IC50", "setting": "Dipeptidyl peptidase 4", "value": "> 30", "unit": "µM"}]}, {"smiles": "Cc1cc2ncc(C(=O)N3CCC([C@H](N)Cc4cc(F)c(F)cc4F)CC3)c(C)n2n1", "values": [{"measurement": "IC50", "setting": "Dipeptidyl peptidase 2", "value": 16.8, "unit": "µM"}, {"measurement": "clearance", "setting": "[1]", "value": 12.9, "unit": "mL/min/kg"}, {"measurement": "bioavailability", "setting": "[2]", "value": 70, "unit": "%"}, {"measurement": "half-life", "setting": "[3]", "value": 3.5, "unit": "h"}, {"measurement": "clearance", "setting": "[4]", "value": 18, "unit": "mL/min/kg"}, {"measurement": "bioavailability", "setting": "[5]", "value": 52, "unit": "%"}, {"measurement": "Vd", "setting": "[6]", "value": 1, "unit": "L/kg"}, {"measurement": "Vd", "setting": "[7]", "value": 2.2, "unit": "L/kg"}, {"measurement": "bioavailability", "setting": "[8]", "value": 70, "unit": "%"}, {"measurement": "Activity", "setting": "Rattus norvegicus", "value": ">20", "unit": "h"}, {"measurement": "clearance", "setting": "[9]", "value": 3.4, "unit": "mL/min/kg"}, {"measurement": "half-life", "setting": "[10]", "value": 5.09, "unit": "h"}, {"measurement": "Vd", "setting": "[11]", "value": 2.2, "unit": "L/kg"}, {"measurement": "half-life", "setting": "[12]", "value": 3.71, "unit": "h"}]}, {"smiles": "Cc1ncc(C)c(C(=O)N2CCC([C@H](N)Cc3cc(F)c(F)cc3F)CC2)n1", "values": [{"measurement": "IC50", "setting": "Dipeptidyl peptidase 2", "value": "> 30", "unit": "µM"}, {"measurement": "IC50", "setting": "[13]", "value": 85, "unit": "µM"}, {"measurement": "Activity", "setting": "Rattus norvegicus", "value": 8, "unit": "h"}]}, {"smiles": "Cc1nccnc1C(=O)N1CCC([C@H](N)Cc2cc(F)c(F)cc2F)CC1", "values": [{"measurement": "IC50", "setting": "Dipeptidyl peptidase 2", "value": "> 30", "unit": "µM"}, {"measurement": "IC50", "setting": "[13]", "value": 55, "unit": "µM"}, {"measurement": "Activity", "setting": "Rattus norvegicus", "value": 12, "unit": "h"}]}, {"smiles": "N[C@H](Cc1cc(F)c(F)cc1F)C1CCN(C(=O)c2cnc3ncccn23)CC1", "values": [{"measurement": "IC50", "setting": "Dipeptidyl peptidase 2", "value": 10.8, "unit": "µM"}, {"measurement": "Activity", "setting": "Rattus norvegicus", "value": ">24", "unit": "h"}]}, {"smiles": "N[C@H](Cc1cc(F)c(F)cc1F)C1CCN(C(=O)c2ccc(F)cc2F)CC1", "values": [{"measurement": "IC50", "setting": "Dipeptidyl peptidase 2", "value": 11.1, "unit": "µM"}]}, {"smiles": "N[C@H](Cc1cc(F)c(F)cc1F)C1CCN(C(=O)c2cc3ccccc3cn2)CC1", "values": [{"measurement": "IC50", "setting": "Dipeptidyl peptidase 2", "value": 10.2, "unit": "µM"}]}, {"smiles": "N[C@H](Cc1cc(F)c(F)cc1F)CC1CCCCC1", "values": [{"measurement": "IC50", "setting": "Dipeptidyl peptidase 4", "value": "> 30", "unit": "µM"}]}, {"smiles": "Nc1nccnc1C(=O)N1CCC([C@H](N)Cc2cc(F)c(F)cc2F)CC1", "values": [{"measurement": "IC50", "setting": "Dipeptidyl peptidase 2", "value": 9.11, "unit": "µM"}]}]}
